# Laboratory results taken from ChEMBL document CHEMBL1681709, “Structure-activity relationship studies on 1-(5-carboxyindol-1-yl)-propan-2-one inhibitors of human cytosolic phospholipase A2α: variation of the activated ketone moiety” (Bioorg Med Chem Lett, 2011).
# Calls of active or inactive are those of the source. The calls are words filed in the database; no cut-off is given here.
# Key:
# Homo sapiens = organism: Homo sapiens; experiment: Inhibition of human platelet cytosolic phospholipase A2alpha at 10 uM
# Method in brief: (§1)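 cPLA2α isolated from human platelets. Reactions were stopped after 60 min with acetonitrile/methanol/0.1 M aqueous EDTA-Na2 containing 4-undecyloxybenzoic acid as internal standard and NDGA as oxygen scavenger. Released arachidonic acid was cleaned up by solid-phase extraction and quantified by RP-HPLC with UV detection at 200 nm. Results are IC50 or % inhibition at 10 μM, as means of at least two independent determinations.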
# [1] = Inhibition of human platelet cytosolic phospholipase A2alpha; method in brief: as §1
Compound,inhibition (Homo sapiens),IC50 [1]
CCCCCCCCc1ccc(OCC(Cn2ccc3cc(C(=O)O)ccc32)NC(=O)Oc2ccc(OC)cc2)cc1 (racemic),23%,> 10 µM
CCCCCCCCc1ccc(OCC(Cn2ccc3cc(C(=O)O)ccc32)NC(=O)Oc2ccccc2F)cc1 (racemic),inactive,–
CCCCCCCCc1ccc(OC/C(Cn2ccc3cc(C(=O)O)ccc32)=N/O)cc1,42%,> 10 µM
CCCCCCCCc1ccc(OC/C(Cn2ccc3cc(C(=O)O)ccc32)=N\O)cc1,32%,> 10 µM
CCCCCCCCc1ccc(OCC(Cn2ccc3cc(C(=O)O)ccc32)NC(=O)Oc2ccccc2Cl)cc1 (racemic),inactive,–
CCCCCCCCc1ccc(OCC(Cn2ccc3cc(C(=O)O)ccc32)OC(C)=O)cc1 (racemic),inactive,–
CCCCCCCCc1ccc(OCC(Cn2ccc3cc(C(=O)O)ccc32)NC(=O)Oc2ccc(F)cc2)cc1 (racemic),–,1.7 µM
CCCCCCCCc1ccc(OCC(Cn2ccc3cc(C(=O)O)ccc32)OC(=O)c2ccccc2)cc1 (racemic),18%,> 10 µM
CCCCCCCCc1ccc(OCC(Cn2ccc3cc(C(=O)O)ccc32)OS(C)(=O)=O)cc1 (racemic),16%,> 10 µM
CCCCCCCCc1ccc(OCC(Cn2ccc3cc(C(=O)O)ccc32)NC(=O)c2ccccc2)cc1 (racemic),inactive,–
CCCCCCCCc1ccc(OCC(Cn2ccc3cc(C(=O)O)ccc32)N=[N+]=[N-])cc1 (racemic),–,4.3 µM
CCCCCCCCc1ccc(OCC(Cn2ccc3cc(C(=O)O)ccc32)NC(=O)Oc2ccc(Cl)cc2)cc1 (racemic),28%,> 10 µM
CCCCCCCCc1ccc(OCC(Cn2ccc3cc(C(=O)O)ccc32)OC(=O)Nc2ccccc2)cc1 (racemic),inactive,–
CCCCCCCCc1ccc(OCC(N)Cn2ccc3cc(C(=O)O)ccc32)cc1 (racemic),37%,> 10 µM
CCCCCCCCc1ccc(OCC(Cn2ccc3cc(C(=O)O)ccc32)NC(=O)Oc2ccccc2OC)cc1 (racemic),inactive,–
CCCCCCCCc1ccc(OCC(Cn2ccc3cc(C(=O)O)ccc32)NC(=O)Nc2ccccc2)cc1 (racemic),inactive,–
CCCCCCCCc1ccc(OCC(Cn2ccc3cc(C(=O)O)ccc32)NC(=O)Oc2ccccc2)cc1 (racemic),–,4.6 µM
CCCCC/C=C\C/C=C\C/C=C\C/C=C\CCCC(=O)C(F)(F)F [ARACHIDONYL TRIFLUOROMETHYLKETONE],–,2.3 µM
CCCCCCCCc1ccc(OCC(Cn2ccc3cc(C(=O)O)ccc32)NC(=O)Oc2cccc(F)c2)cc1 (racemic),–,5.1 µM
CCCCCCCCc1ccc(OCC(Cn2ccc3cc(C(=O)O)ccc32)NC(=O)OC)cc1 (racemic),21%,> 10 µM
CCCCCCCCc1ccc(OCC(Cn2ccc3cc(C(=O)O)ccc32)NC(C)=O)cc1 (racemic),inactive,–
CCCCCCCCc1ccc(OCC(Cn2ccc3cc(C(=O)O)ccc32)=NOC)cc1 (mixture of isomers),22%,> 10 µM
